Data taken from ChEMBL document CHEMBL4033712, “Synthesis and biological evaluation of new C-12(α/β)-(N-) sulfamoyl-phenylamino-14-deoxy-andrographolide derivatives as potent anti-cancer agents” (Bioorg Med Chem Lett, 2017).

Assays:
Format in all cases: functional
[1] = test system: NCI/ADR-RES; assay: Growth inhibition of human NCI/ADR-RES cells incubated for 48 hrs by sulforhodamine B assay
Method in brief: (§1)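 NCI-60 five-dose screen at 0.01, 0.1, 1, 10 and 100 µM, 48 h incubation, sulforhodamine B end point. GI50 (50% decrease in net growth), TGI (total growth inhibition) and LC50 (net 50% loss of initial cells) taken from log concentration versus % growth inhibition curves.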

[2] = test system: HOP-92; assay: Growth inhibition of human HOP92 cells incubated for 48 hrs by sulforhodamine B assay; conditions: HOP-92, 48 h; method in brief: as §1
[3] = test system: MCF7; assay: Growth inhibition of human MCF7 cells incubated for 48 hrs by sulforhodamine B assay; conditions: MCF7, 48 h; method in brief: as §1
[4] = test system: NCI-H226; assay: Growth inhibition of human NCI-H226 cells incubated for 48 hrs by sulforhodamine B assay; conditions: NCI-H226, 48 h; method in brief: as §1
[5] = test system: MDA-MB-468; assay: Growth inhibition of human MDA-MB-468 cells incubated for 48 hrs by sulforhodamine B assay; conditions: MDA-MB-468, 48 h; method in brief: as §1
[6] = test system: RXF 393; assay: Growth inhibition of human RXF393 cells incubated for 48 hrs by sulforhodamine B assay; conditions: RXF 393, 48 h
Method in brief: (§2)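 NCI 60 human tumour cell line panel, five-dose study at 0.01, 0.1, 1, 10 and 100 µM, 48 h incubation. Sulforhodamine B protein-binding dye end point. GI50 (50% decrease in net cell growth), TGI (total growth inhibition) and LC50 (net 50% loss of initial cells) read from log concentration versus % growth inhibition curves.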

[7] = test system: MDA-MB-231; assay: Growth inhibition of human MDA-MB-231 cells incubated for 48 hrs by sulforhodamine B assay; conditions: MDA-MB-231, 48 h; method in brief: as §1
[8] = test system: SK-MEL-5; assay: Growth inhibition of human SK-MEL-5 cells incubated for 48 hrs by sulforhodamine B assay; conditions: SK-MEL-5, 48 h; method in brief: as §2
[9] = test system: SK-OV-3; assay: Growth inhibition of human SKOV3 cells incubated for 48 hrs by sulforhodamine B assay; conditions: SK-OV-3, 48 h; method in brief: as §2
[10] = test system: TK-10; assay: Growth inhibition of human TK10 cells incubated for 48 hrs by sulforhodamine B assay; conditions: TK-10, 48 h; method in brief: as §2
[11] = test system: SR; assay: Growth inhibition of human SR cells incubated for 48 hrs by sulforhodamine B assay; method in brief: as §2
[12] = test system: OVCAR-5; assay: Growth inhibition of human OVCAR5 cells incubated for 48 hrs by sulforhodamine B assay; conditions: OVCAR-5, 48 h; method in brief: as §1
[13] = test system: SNB-19; assay: Anticancer activity against human SNB19 cells assessed as cell growth at 10 uM after 48 hrs by sulforhodamine B assay relative to control; conditions: SNB-19, 48 h, read-out: Activity
Method in brief: (§3)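 Single-dose NCI-60 panel screen: compound added at 10 µM and the culture incubated 48 h. The end point was read by protein staining with sulforhodamine B. The value is percent growth of treated cells relative to untreated control cells, reported as a mean graph across the panel.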

[14] = test system: SF-539; assay: Anticancer activity against human SF539 cells assessed as cell growth at 10 uM after 48 hrs by sulforhodamine B assay relative to control; conditions: SF-539, 48 h, read-out: Activity; method in brief: as §3
[15] = test system: UACC-62; assay: Growth inhibition of human UACC62 cells incubated for 48 hrs by sulforhodamine B assay; conditions: UACC-62, 48 h; method in brief: as §2
[16] = test system: A549; assay: Growth inhibition of human A549/ATCC cells incubated for 48 hrs by sulforhodamine B assay; conditions: A549, 48 h; method in brief: as §1
[17] = test system: M14; assay: Growth inhibition of human M14 cells incubated for 48 hrs by sulforhodamine B assay; conditions: M14, 48 h; method in brief: as §1
[18] = test system: T47D; assay: Growth inhibition of human T47D cells incubated for 48 hrs by sulforhodamine B assay; method in brief: as §2
[19] = test system: PC-3; assay: Growth inhibition of human PC3 cells incubated for 48 hrs by sulforhodamine B assay; conditions: PC-3, 48 h; method in brief: as §1
[20] = test system: SF-268; assay: Growth inhibition of human SF268 cells incubated for 48 hrs by sulforhodamine B assay; conditions: SF-268, 48 h; method in brief: as §2
[21] = test system: HOP-92; assay: Anticancer activity against human HOP92 cells assessed as cell growth at 10 uM after 48 hrs by sulforhodamine B assay relative to control; conditions: HOP-92, 48 h, read-out: Activity; method in brief: as §3
[22] = test system: HCC 2998; assay: Growth inhibition of human HCC2998 cells incubated for 48 hrs by sulforhodamine B assay; conditions: HCC 2998, 48 h; method in brief: as §1
[23] = test system: MDA-MB-435; assay: Growth inhibition of human MDA-MB-435 cells incubated for 48 hrs by sulforhodamine B assay; conditions: MDA-MB-435, 48 h; method in brief: as §1
[24] = test system: COLO 205; assay: Growth inhibition of human COLO205 cells incubated for 48 hrs by sulforhodamine B assay; conditions: COLO 205, 48 h; method in brief: as §1
[25] = test system: SNB-19; assay: Growth inhibition of human SNB19 cells incubated for 48 hrs by sulforhodamine B assay; conditions: SNB-19, 48 h; method in brief: as §2
[26] = test system: SK-MEL-2; assay: Growth inhibition of human SK-MEL-2 cells incubated for 48 hrs by sulforhodamine B assay; conditions: SK-MEL-2, 48 h; method in brief: as §2
[27] = test system: SNB-75; assay: Growth inhibition of human SNB75 cells incubated for 48 hrs by sulforhodamine B assay; conditions: SNB-75, 48 h; method in brief: as §2
[28] = test system: SW-620; assay: Growth inhibition of human SW620 cells incubated for 48 hrs by sulforhodamine B assay; conditions: SW-620, 48 h; method in brief: as §2
[29] = read-out: LC50 (the source's name)

C=C1CC[C@@H]2[C@](C)(COC(C)=O)[C@H](OC(C)=O)CC[C@@]2(C)[C@H]1CC(Nc1ccc(S(=O)(=O)Nc2nccs2)cc1)C1=CCOC1=O (stereo partly drawn)
GI50 [1]: 2.97 µM
LC50 (concentration giving net 50% loss of initial cells) [1]: > 100 µM
TGI [1]: 12.7 µM
GI50 [2]: 12.4 µM
TGI [2]: 25.3 µM
CC50 [2, 29]: 52 µM
GI50 [3]: 2.59 µM
TGI [3]: 13.6 µM
CC50 [3, 29]: > 100 µM
GI50 [4]: 2.36 µM
TGI [4]: 5.37 µM
CC50 [4, 29]: > 100 µM
GI50 [5]: 1.83 µM
TGI [5]: 4.43 µM
CC50 [5, 29]: 14.1 µM
GI50 [6]: 2.36 µM
TGI [6]: 4.74 µM
CC50 [6, 29]: 9.53 µM
GI50 [7]: 3.3 µM
LC50 (concentration giving net 50% loss of initial cells) [7]: 37.6 µM
TGI [7]: 8.25 µM
GI50 [8]: 4.79 µM
TGI [8]: 17.1 µM
CC50 [8, 29]: 41.3 µM
GI50 [9]: 14.4 µM
TGI [9]: 27.8 µM
CC50 [9, 29]: 53.5 µM
GI50 [10]: 9.45 µM
TGI [10]: 21.2 µM
CC50 [10, 29]: 46.1 µM
GI50 [11]: 1.33 µM
TGI [11]: > 100 µM
CC50 [11, 29]: > 100 µM
GI50 [12]: 4.82 µM
LC50 (concentration causing net 50% loss of initial cells) [12]: 46.9 µM
TGI [12]: 17.6 µM
growth at 10 µM [13]: 49.1%
growth at 10 µM [14]: -67.1%
GI50 [15]: 1.76 µM
TGI [15]: 4.42 µM
CC50 [15, 29]: 13.5 µM
GI50 [16]: 3.67 µM
TGI [16]: 11.2 µM
CC50 [16, 29]: 40.4 µM
GI50 [17]: 2.83 µM
TGI [17]: 10.5 µM
CC50 [17, 29]: 42.2 µM
GI50 [18]: 3.39 µM
TGI [18]: 20.8 µM
CC50 [18, 29]: > 100 µM
GI50 [19]: 7.74 µM
TGI [19]: 21.5 µM
CC50 [19, 29]: 52.2 µM
GI50 [20]: 11.3 µM
TGI [20]: 25.9 µM
CC50 [20, 29]: 59.1 µM
growth at 10 µM [21]: 54%
GI50 [22]: 7.78 µM
TGI [22]: 21.3 µM
CC50 [22, 29]: 50.3 µM
GI50 [23]: 3.29 µM
TGI [23]: 12.7 µM
CC50 [23, 29]: 38 µM
GI50 [24]: 3.14 µM
TGI [24]: 10.5 µM
CC50 [24, 29]: 48.9 µM
GI50 [25]: 4.36 µM
TGI [25]: 16.1 µM
CC50 [25, 29]: 46 µM
GI50 [26]: 10.6 µM
TGI [26]: 24.3 µM
CC50 [26, 29]: 56.1 µM
GI50 [27]: 2.83 µM
TGI [27]: 15.6 µM
CC50 [27, 29]: 39.5 µM
GI50 [28]: 1.85 µM
TGI [28]: 3.98 µM
CC50 [28, 29]: 8.55 µM
